Reference: PMC8341738 (RSC Chemical Biology, 2021)

Columns and labels:
Fra1 [1] = biological target: T1, Fra1 (Homo sapiens, UniProt P15407); assay: Circular dichroism spectra, 1:1 mixture with Fra1; format: binding; conditions: 1:1 with Fra1, 150 μM total peptide, pH 7.0
T1 sequence (P15407 129-162): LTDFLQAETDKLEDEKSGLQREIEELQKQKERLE
How it was run: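 Fra1 and test peptide mixed 1:1 at 75 μM each (150 μM total) in 10 mM potassium phosphate, 100 mM KF, pH 7.0. Far-UV CD in a 1 mm cell, 300–190 nm, 1 nm steps, 0.5 s per point, three scans averaged. Spectra taken at 20 °C, at 5 °C, and at 20 °C after thermal denaturation to check refolding. Reported as mean residue ellipticity; 222/208 ratio used to judge oligomerisation.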

Fra1 [2] = biological target: T1, Fra1; assay: Protein-fragment complementation assay; format: cell-based; conditions: competition selection in liquid M9 medium, ten rounds, E. coli
[3] = Circular dichroism spectra, peptides in isolation; format: physicochemical; conditions: CD, 150 μM total peptide, 10 mM potassium phosphate, 100 mM potassium fluoride, pH 7.0
Fra1–cJun = assay: CD dimer exchange experiments; format: binding; conditions: CD at 20 °C, 150 μM total, equimolar, pH 7.0
How it was run: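 Dimer exchange by CD: equimolar peptide mixtures at 150 μM total peptide in 10 mM potassium phosphate, 100 mM potassium fluoride, pH 7.0. Equilibrated spectra recorded at 20 °C in a 1 mm cell, 300–190 nm in 1 nm steps, 0.5 s per wavelength, three scans averaged. Data expressed as mean residue ellipticity and superimposed across mixing orders.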

[4] = Size-exclusion chromatography, single peptides; format: physicochemical; conditions: Superdex Peptide 10/300 GL; 20 μM total peptide; 10 mM potassium phosphate, 100 mM potassium fluoride, pH 7.0; 0.5 mL min^−1; room temperature; monomeric
Fra1 [5] = biological target: T1, Fra1; assay: Isothermal titration calorimetry, Fra1W titrated into Fra1; format: binding
cJun [6] = assay: Size-exclusion chromatography, mixture with cJun; format: binding; conditions: cJun–Fra1W mixture, 20 μM total peptide, pH 7.0; monomeric
How it was run: (§1)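 Peptide mixture at 20 μM total peptide in 10 mM potassium phosphate, 100 mM KF, pH 7.0, run at room temperature on a peptide gel-filtration column at 0.5 mL min⁻¹. Elution times compared against previously characterised monomeric and heterodimeric coiled-coil reference peptides.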

cJun [7] = assay: CD thermal denaturation, mixture with cJun; format: binding; conditions: cJun–Fra1W; CD at 222 nm, 150 μM total peptide, pH 7
How it was run: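 Equimolar peptide pair at 150 μM total in 10 mM potassium phosphate, 100 mM KF, pH 7. Ellipticity at 222 nm recorded from 0 to 90 °C in 1 °C steps with a 30 s pause at each step, signal averaged over 4 s. Reversible curves (≥95%) were least-squares fitted to a two-state model (modified Gibbs–Helmholtz) to give Tm.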

cJun [8] = assay: Circular dichroism spectra, mixture with cJun; format: binding; conditions: CD at 20 °C, mixed with cJun, 150 μM total peptide, pH 7.0
Fra1 [9] = biological target: T1, Fra1; assay: Size-exclusion chromatography, mixture with Fra1; format: binding; conditions: Fra1–Fra1W mixture, 20 μM total peptide, pH 7.0; dimeric
How it was run: as §1

Substance: Ac-KAAALKQKAYALKQQIAALKKQVAALKQKIAALK-NH2 [Fra1W]
- CD signal vs averaged homomeric signals (Fra1 [1]; CD at 20 °C): an increase from the averaged homomeric signals of Fra1 and Fra1W
- 222/208 nm ratio (Fra1 [1]; CD): 1.06
- α-helical content of Fra1–Fra1W complex (Fra1 [1]; CD): 75%
- α-helical content relative to Fra1 in isolation (Fra1 [1]; CD): more than three times that of the target Fra1 in isolation
- PCA selection outcome (Fra1 [2]): one clean DNA sequence in the pool after ten rounds of competition selection passaging
- helical content [3]: 60%
- dimer exchange on addition of Fra1W to Fra1–cJun (Fra1–cJun): an increase in signal was observed
- dimer exchange on addition of Fra1 to cJun–Fra1W (Fra1–cJun): the CD signal increased from the average of the component samples
- dimer exchange on addition of cJun to Fra1–Fra1W (Fra1–cJun): no exchange of binding partner had occurred
- SEC elution time (oligomeric state) [4]: approximately 20 min
- Kd (Fra1 [5]): 917 nM
- N (stoichiometric measure of binding) (Fra1 [5]; ITC, 20 °C, pH 7.0): 1.06
- SEC elution time (oligomeric state) (cJun [6]): approximately 20 min
- thermal denaturation profile vs average of component peptides (cJun [7]): no difference from the average of the component peptides
- CD signal vs averaged homomeric signals (cJun [8]): superimposed with the averaged homomeric signals
- SEC elution time (oligomeric state) (Fra1 [9]): approximately 19 min
